Experimental data reported in ChEMBL document CHEMBL3244396, “Synthesis and antileukemic activity of 5-substituted 2,3-dihydro-6,7-bis(hydroxymethyl)-1H-pyrrolizine diesters” (J Med Chem, 1977).
Values after ≈ are worked out from the molar mass of the structure shown.

What was measured:
[1] = Cytotoxicity against human 9KB cells treated as ethanol solution; assay type: functional; settings: read-out: ED50 (the source's name)
Method in brief: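 Compound applied as an ethanol solution; activity read out as ED50 under the general screening protocol.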

[2] = tested on: L1210; experiment: Antileukemic activity against mouse L1210 cells allografted in female BDF1 mouse assessed as change in body weight at 50 mg/kg, ip administered daily for 9 days as Klucel suspension starting 24 hrs after tumor inoculation; assay type: functional; settings: route intraperitoneal
Method in brief: (§1)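 Ascitic fluid carrying L1210 cells was inoculated ip. Compound was given ip as a Klucel (hydroxypropylcellulose) suspension in nine daily doses, starting 24 h after inoculation. Body-weight difference (treated minus control) was recorded on day 5. Survival was scored as %T/C of mean survival time.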

[3] = tested on: L1210; experiment: Antileukemic activity against mouse L1210 cells allografted in female BDF1 mouse assessed as change in body weight at 100 mg/kg, ip administered daily for 9 days as Klucel suspension starting 24 hrs after tumor inoculation; assay type: functional; settings: route intraperitoneal; method in brief: as §1
[4] = tested on: L1210; experiment: Antileukemic activity against mouse L1210 cells allografted in female BDF1 mouse assessed as change in body weight at 200 mg/kg, ip administered daily for 9 days as Klucel suspension starting 24 hrs after tumor inoculation; assay type: functional; settings: route intraperitoneal; method in brief: as §1
[5] = tested on: L1210; experiment: Antileukemic activity against mouse L1210 cells allografted in female BDF1 mouse assessed as host mean survival time at 200 mg/kg, ip administered daily for 9 days as Klucel suspension starting 24 hrs after tumor inoculation relative to control; assay type: functional; settings: route intraperitoneal
Method in brief: (§2)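 L1210 leukemia given as an ascitic fluid cell inoculum, ip, to mice of the strain and sex in each line. Test material was given ip for nine daily doses starting 24 h after inoculation, in a Klucel (hydroxypropylcellulose) suspension. Read-out is mean survival time as %T/C versus controls, with >125 taken as significant.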

[6] = tested on: L1210; experiment: Antileukemic activity against mouse L1210 cells allografted in female BDF1 mouse assessed as host mean survival time at 100 mg/kg, ip administered daily for 9 days as Klucel suspension starting 24 hrs after tumor inoculation relative to control; assay type: functional; settings: route intraperitoneal; method in brief: as §2
[7] = tested on: L1210; experiment: Antileukemic activity against mouse L1210 cells allografted in female BDF1 mouse assessed as host mean survival time at 50 mg/kg, ip administered daily for 9 days as Klucel suspension starting 24 hrs after tumor inoculation relative to control; assay type: functional; settings: route intraperitoneal; method in brief: as §2
[8] = tested on: Mus musculus; experiment: Toxicity in female BDF1 mouse allografted with mouse L1210 cells assessed as animal survival at 200 mg/kg, ip administered daily for 9 days as Klucel suspension starting 24 hrs after tumor inoculation measured on fifth day; assay type: organism-based; set-up: dose 200 mg/kg, route intraperitoneal; settings: in vivo
Method in brief: (§3)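 L1210 leukemia passaged as ascitic fluid and inoculated ip. Test agent given ip as a Klucel (hydroxypropylcellulose) suspension, nine daily doses starting 24 h after tumor inoculation. Acute toxicity read as toxicity-day survivors per group (out of 6), recorded on day 5. Animal weight difference T − C was also recorded. Follows NCI screening protocols.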

[9] = tested on: Mus musculus; experiment: Toxicity in female BDF1 mouse allografted with mouse L1210 cells assessed as animal survival at 50 mg/kg, ip administered daily for 9 days as Klucel suspension starting 24 hrs after tumor inoculation measured on fifth day; assay type: organism-based; set-up: dose 50 mg/kg, route intraperitoneal; settings: in vivo; method in brief: as §3
[10] = tested on: P388; experiment: Antitumor activity against mouse P388 cells allografted in female CDF1 mouse assessed as disease cures by measuring 30-days host survival at 25 mg/kg, ip administered daily for 9 days as Klucel suspension starting 24 hrs after tumor inoculation relative to control; assay type: functional; settings: route intraperitoneal
Method in brief: (§4)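 P388 leukemia given as an ascitic fluid cell inoculum, ip, to mice of the strain and sex in each line. Nine daily ip doses were given in a Klucel (hydroxypropylcellulose) suspension, starting 24 h after inoculation. Read-out is median survival time as %T/C, with >125 taken as significant; a "cure" means 30-day survival.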

[11] = tested on: P388; experiment: Antitumor activity against mouse P388 cells allografted in female CDF1 mouse assessed as disease cures by measuring 30-days host survival at 12.5 mg/kg, ip administered daily for 9 days as Klucel suspension starting 24 hrs after tumor inoculation relative to control; assay type: functional; settings: route intraperitoneal; method in brief: as §4
[12] = tested on: Mus musculus; experiment: Toxicity in female CDF1 mouse allografted with mouse P388 cells assessed as animal survival at 100 mg/kg, ip administered daily for 9 days as Klucel suspension starting 24 hrs after tumor inoculation; assay type: organism-based; set-up: dose 100 mg/kg, route intraperitoneal; settings: in vivo
Method in brief: (§5)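 P-388 leukemia ascitic fluid inoculated ip. Compound given ip as a suspension in Klucel (hydroxypropylcellulose), once daily for nine doses beginning 24 h post-inoculation. Acute toxicity assessed as toxicity-day survivors per group. Survival was followed up to 30 days, with 30-day survival counted as "cure". Follows NCI screening protocols.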

[13] = tested on: Mus musculus; experiment: Toxicity in female CDF1 mouse allografted with mouse P388 cells assessed as animal survival at 50 mg/kg, ip administered daily for 9 days as Klucel suspension starting 24 hrs after tumor inoculation; assay type: organism-based; set-up: dose 50 mg/kg, route intraperitoneal; settings: in vivo; method in brief: as §5
[14] = tested on: Mus musculus; experiment: Toxicity in female CDF1 mouse allografted with mouse P388 cells assessed as animal survival at 25 mg/kg, ip administered daily for 9 days as Klucel suspension starting 24 hrs after tumor inoculation; assay type: organism-based; set-up: dose 25 mg/kg, route intraperitoneal; settings: in vivo; method in brief: as §5
[15] = tested on: Mus musculus; experiment: Toxicity in female CDF1 mouse allografted with mouse P388 cells assessed as animal survival at 12.5 mg/kg, ip administered daily for 9 days as Klucel suspension starting 24 hrs after tumor inoculation; assay type: organism-based; set-up: dose 12.5 mg/kg, route intraperitoneal; settings: in vivo; method in brief: as §5
[16] = tested on: P388; experiment: Antitumor activity against mouse P388 cells allografted in female CDF1 mouse assessed as change in body weight at 12.5 mg/kg, ip administered daily for 9 days as Klucel suspension starting 24 hrs after tumor inoculation; assay type: functional; settings: route intraperitoneal
Method in brief: (§6)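 Ascitic fluid carrying P388 cells was inoculated ip. Compound was given ip in nine daily doses, starting 24 h after inoculation, in Klucel (hydroxypropylcellulose) suspension or in saline with Tween-80. Body-weight difference (treated minus control) was recorded on day 5. Survival was scored as %T/C of median survival time, and 30-day survival counted as cure.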

[17] = tested on: P388; experiment: Antitumor activity against mouse P388 cells allografted in female CDF1 mouse assessed as change in body weight at 25 mg/kg, ip administered daily for 9 days as Klucel suspension starting 24 hrs after tumor inoculation; assay type: functional; settings: route intraperitoneal; method in brief: as §6
[18] = tested on: P388; experiment: Antitumor activity against mouse P388 cells allografted in female CDF1 mouse assessed as change in body weight at 50 mg/kg, ip administered daily for 9 days as Klucel suspension starting 24 hrs after tumor inoculation; assay type: functional; settings: route intraperitoneal; method in brief: as §6
[19] = tested on: P388; experiment: Antitumor activity against mouse P388 cells allografted in female CDF1 mouse assessed as change in body weight at 100 mg/kg, ip administered daily for 9 days as Klucel suspension starting 24 hrs after tumor inoculation; assay type: functional; settings: route intraperitoneal; method in brief: as §6
[20] = tested on: P388; experiment: Antitumor activity against mouse P388 cells allografted in female CDF1 mouse assessed as change in body weight at 200 mg/kg, ip administered daily for 9 days as Klucel suspension starting 24 hrs after tumor inoculation; assay type: functional; settings: route intraperitoneal; method in brief: as §6
[21] = tested on: P388; experiment: Antitumor activity against mouse P388 cells allografted in female CDF1 mouse assessed as disease cures by measuring 30-days host survival at 200 mg/kg, ip administered daily for 9 days as Klucel suspension starting 24 hrs after tumor inoculation relative to control; assay type: functional; settings: route intraperitoneal; method in brief: as §4
[22] = tested on: P388; experiment: Antitumor activity against mouse P388 cells allografted in female CDF1 mouse assessed as disease cures by measuring 30-days host survival at 100 mg/kg, ip administered daily for 9 days as Klucel suspension starting 24 hrs after tumor inoculation relative to control; assay type: functional; settings: route intraperitoneal; method in brief: as §4
[23] = tested on: P388; experiment: Antitumor activity against mouse P388 cells allografted in female CDF1 mouse assessed as disease cures by measuring 30-days host survival at 50 mg/kg, ip administered daily for 9 days as Klucel suspension starting 24 hrs after tumor inoculation relative to control; assay type: functional; settings: route intraperitoneal; method in brief: as §4

Compound `CNC(=O)OCc1c(COC(=O)NC)c(-c2ccc(OC)cc2)n2c1CCC2` has an EC50 [1] of 21 µg/mL (≈ 54.2 µM), an Activity [2] of -2.3 g and an Activity [3] of -4.8 g. For the same compound, the Activity [4] was -5 g, the T/C [5] was 98% and the T/C [6] was 117%. For the same compound, the T/C [7] was 109%, the Activity [8] was “Non-toxic” and the Activity [9] was “Non-toxic”. The T/C [10] was 132%, the T/C [11] was 132% and the Activity [12] was “Non-toxic”. For the same compound, the Activity [13] was “Non-toxic”, the Activity [14] was “Non-toxic” and the Activity [15] was “Non-toxic”. For the same compound, the Activity [16] was -3.2 g, the Activity [17] was -3.3 g and the Activity [18] was -4 g. For the same compound, the Activity [19] was -3.7 g, the Activity [20] was -3.6 g and the T/C [21] was 55%. For the same compound, the T/C [22] was 129% and the T/C [23] was 131%.
